The results in this text go back to ChEMBL document CHEMBL4477216, “Discovery and Optimization of Small Molecule Splicing Modifiers of Survival Motor Neuron 2 as a Treatment for Spinal Muscular Atrophy” (J Med Chem, 2016).

Molecules are shown by their SMILES.

The species entered for assay [1] is Homo sapiens. Nature of the assay: Inhibition of mRNA splicing of SMN2 exon 7 in GM03813 fibroblasts derived from SMA patient assessed as compound concentration required to increase SMN protein level by 1.5 times after 24 hrs by HTRF assay.
The species entered for assay [2] is Homo sapiens. Nature of the assay: Inhibition of mRNA splicing of human SMN2 exon 7 transfected in HEK293H cells assessed as compound concentration required to increase full-length SMN2 mRNA level by 1.5 times after 24 hrs by RT-qPCR analysis relative to GAPDH. The format is cell-based. An outline of the steps: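 HEK293H cells stably carrying the SMN2 minigene (exon 6 to 5' exon 8 fused to firefly luciferase) were plated and held for 6 h, then treated 24 h in duplicate at varying concentrations (0.5% DMSO). Full-length minigene mRNA and GAPDH were quantified by TaqMan RT-qPCR using actual PCR efficiencies. Results were normalized to GAPDH and DMSO and expressed as fold change versus DMSO.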

The species named for assay [3] is Homo sapiens. Nature of the assay: Inhibition of mRNA splicing of SMN2 exon 7 in GM03813 fibroblasts derived from SMA patient assessed as maximum fold increase of SMN protein level by 1.5 times after 24 hrs by HTRF assay relative to control.

Turning to `Cc1cn2cc(-c3cc4ccc(N5CCN[C@@H](C)C5)cc4oc3=O)nc2c(C)n1`, the EC1.5 in the assay listed under Homo sapiens [1] stood at 5 nM; in the assay listed under Homo sapiens [2], 1 nM.

Consider `O=c1oc2cc(N3CCNCC3)ccc2cc1-c1cn2ccccc2n1`, for which the results for the EC1.5 in the assay listed under Homo sapiens [1] and in the assay filed under Homo sapiens [2] were more than 10000 nM and 380 nM, respectively. The fold change (FC) in the assay listed under Homo sapiens [3] came to 1.3.

For the compound `Cc1cn2cc(-c3cc4ccc(N5CCNCC5)cc4oc3=O)nc2cn1`, the EC1.5 in the assay listed under Homo sapiens [1] came out at 5 nM; in the assay listed under Homo sapiens [2] it was 2 nM.

Turning to `O=c1oc2cc(N3CCNCC3)ccc2cc1-c1nc2ccccc2[nH]1`, the EC1.5 in the assay listed under Homo sapiens [1] is more than 10000 nM; in the assay filed under Homo sapiens [2], 430 nM. In the assay listed under Homo sapiens [3], the fold change (FC) was 1.2.

Consider `O=c1oc2cc(N3CCNCC3)ccc2cc1-c1ccccc1`, for which the EC1.5 is more than 10000 nM in the assay filed under Homo sapiens [1] and more than 32000 nM in the assay filed under Homo sapiens [2]. In the assay filed under Homo sapiens [3], the fold change (FC) stood at 1.

As to `CCc1ccc2nc(-c3cc4ccc(N5CCNCC5)cc4oc3=O)cn2c1`, the EC1.5 in the assay listed under Homo sapiens [1] was more than 10000 nM; in the assay listed under Homo sapiens [2], 2700 nM.

In the case of `Cc1cn2cc(-c3cc4ccc(N5CCNCC5)cc4oc3=O)ccc2n1`, the figures for the EC1.5 in the assay listed under Homo sapiens [1] and in the assay listed under Homo sapiens [2] were 66 nM and 5 nM, respectively.

For `Cc1cn2cc(-c3cc4ccc(N5CCN[C@H](C)C5)cc4oc3=O)nc2c(C)n1`, the EC1.5 in the assay listed under Homo sapiens [1] is 13 nM; in the assay listed under Homo sapiens [2], 3 nM.

As to `Cc1cc2cc(-c3cc4ccc(N5CCNCC5)cc4oc3=O)oc2c(C)n1`, the values for the EC1.5 in the assay listed under Homo sapiens [1] and in the assay listed under Homo sapiens [2] were 16 nM and 4 nM, respectively.

For the compound `COc1ccc(-c2cc3ccc(N4CCNCC4)cc3oc2=O)cc1OC`, the EC1.5 in the assay listed under Homo sapiens [1] is more than 10000 nM; in the assay listed under Homo sapiens [2], 620 nM. In the assay filed under Homo sapiens [3], the fold change (FC) came out at 1.3.

`COc1ccc(-c2cc3ccc(N4CCNCC4)cn3c(=O)n2)cc1OC`: the EC1.5 in the assay listed under Homo sapiens [1] and in the assay listed under Homo sapiens [2] was more than 10000 nM in each case. In addition, the fold change (FC) in the assay filed under Homo sapiens [3] came out at 1.

Regarding `Cc1cn2cc(-c3cc(=O)n4cc(N5CCNCC5)ccc4n3)cc(C)c2n1`, the EC1.5 in the assay listed under Homo sapiens [1] worked out at 60 nM; in the assay filed under Homo sapiens [2], 48 nM.

Turning to `Cc1cn2nc(-c3cc(=O)n4cc(C5CCN(C)CC5)ccc4n3)cc2c(C)n1`, the EC1.5 in the assay filed under Homo sapiens [1] worked out at 210 nM; in the assay listed under Homo sapiens [2], 53 nM.

On to `COc1ccc(-c2cc3ccc(N4CCNCC4)nc3oc2=O)cc1OC`, for which the results for the EC1.5 in the assay filed under Homo sapiens [1] and in the assay filed under Homo sapiens [2] were more than 10000 nM and 8800 nM, respectively. The fold change (FC) in the assay filed under Homo sapiens [3] came out at 1.

Take `COc1ccc(-c2cn3ccc(N4CCNCC4)cc3nc2=O)cc1OC`: the EC1.5 in the assay filed under Homo sapiens [1] and in the assay listed under Homo sapiens [2] was more than 10000 nM throughout. Moreover, the fold change (FC) in the assay listed under Homo sapiens [3] was found to be 1.

On to `Cc1cn2nc(-c3cc(=O)n4cc(N5CCN[C@H](C)C5)ccc4n3)cc2c(C)n1`, for which the values for the EC1.5 in the assay filed under Homo sapiens [1] and in the assay filed under Homo sapiens [2] were 71 nM and 11 nM, respectively.

As to `Cc1cn2cc(-c3cc4ccc(N5CCN(C(C)(C)C)CC5)cc4oc3=O)nc2c(C)n1`, the values for the EC1.5 in the assay filed under Homo sapiens [1] and in the assay filed under Homo sapiens [2] were more than 10000 nM and 59 nM, respectively.

Take `Cc1cn2cc(-c3cc4ccc(CCCN(C)C)cc4oc3=O)nc2c(C)n1`: the EC1.5 in the assay listed under Homo sapiens [1] is 220 nM; in the assay listed under Homo sapiens [2], 58 nM.

Consider `Cc1cn2cc(-c3cc4ccc(N5CCN6CCC[C@H]6C5)cc4oc3=O)nc2c(C)n1`, for which the results for the EC1.5 in the assay listed under Homo sapiens [1] and in the assay listed under Homo sapiens [2] were 66 nM and 21 nM, respectively.

Turning to `Cc1cn2cc(-c3cc4ccc(N5CCN(CCCF)[C@@H](C)C5)cc4oc3=O)nc2c(C)n1`, the EC1.5 in the assay listed under Homo sapiens [1] was 60 nM; in the assay listed under Homo sapiens [2], 19 nM.

`Cc1ccc2nc(-c3cc4ccc(N5CCNCC5)cc4oc3=O)cn2c1`: the EC1.5 in the assay listed under Homo sapiens [1] amounted to 160 nM; in the assay listed under Homo sapiens [2] it was 140 nM.

As to `Cc1cn2cc(-c3cc4ccc(C5CCN(C)CC5)cc4oc3=O)nc2c(C)n1`, the EC1.5 in the assay filed under Homo sapiens [1] stood at 50 nM; in the assay filed under Homo sapiens [2], 11 nM.

In the case of `COc1ccc(-c2cc3ccc(N4CCNCC4)cc3c(=O)[nH]2)cc1OC`, the figures for the EC1.5 in the assay filed under Homo sapiens [1] and in the assay listed under Homo sapiens [2] were more than 10000 nM and 1400 nM, respectively. For the same compound, in the assay filed under Homo sapiens [3], the fold change (FC) amounted to 1.2.

`COc1ccc(-c2cc3ccc(N4CCNCC4)cc3oc2=O)cc1`: the EC1.5 in the assay listed under Homo sapiens [1] was more than 10000 nM; in the assay filed under Homo sapiens [2], 2000 nM. For the same compound, the fold change (FC) in the assay filed under Homo sapiens [3] is 1.1.

Consider `Cc1cn2nc(-c3cc4ccc(C5CCN(C)CC5)cc4oc3=O)cc2c(C)n1`, for which the EC1.5 in the assay filed under Homo sapiens [1] and in the assay listed under Homo sapiens [2] was more than 10000 nM in each case.

Take `Cc1cn2nc(-c3cc(=O)n4cc(N5CCN6CCC[C@H]6C5)ccc4n3)cc2c(C)n1`: the EC1.5 in the assay listed under Homo sapiens [1] turned out to be 150 nM; in the assay listed under Homo sapiens [2] it was 120 nM.

As for `Cc1cn2cc(-c3cc4ccc(N5C[C@H]6CNC[C@H]6C5)cc4oc3=O)nc2c(C)n1`, the EC1.5 in the assay listed under Homo sapiens [1] was found to be 13 nM; in the assay listed under Homo sapiens [2] it was 1 nM.

With `Cc1cn2cc(-c3cc4ccc(N5CC[C@H]6CNC[C@H]65)cc4oc3=O)nc2c(C)n1`, the EC1.5 in the assay filed under Homo sapiens [1] amounted to 640 nM; in the assay filed under Homo sapiens [2], 28 nM.

With `O=c1oc2cc(N3CCNCC3)ccc2cc1-c1nc2ccccc2s1`, the EC1.5 in the assay listed under Homo sapiens [1] is more than 10000 nM; in the assay filed under Homo sapiens [2] it was 1000 nM. Besides, in the assay listed under Homo sapiens [3], the fold change (FC) was 1.

As for `Cc1cn2nc(-c3cc(=O)n4cc(N5CCN[C@@H](C)C5)ccc4n3)cc2c(C)n1`, the figures for the EC1.5 in the assay listed under Homo sapiens [1] and in the assay listed under Homo sapiens [2] were 160 nM and 19 nM, respectively.

In the case of `O=c1oc2cc(N3CCNCC3)ccc2cc1-c1cn2ccsc2n1`, the EC1.5 in the assay listed under Homo sapiens [1] amounted to 360 nM; in the assay filed under Homo sapiens [2], 110 nM. Moreover, the fold change (FC) in the assay filed under Homo sapiens [3] turned out to be 1.5.

On to `Cc1cn2cc(-c3cc4ccc(N5CCC(N(C)C)CC5)cc4oc3=O)nc2c(C)n1`, for which the EC1.5 in the assay filed under Homo sapiens [1] is 61 nM; in the assay listed under Homo sapiens [2] it was 11 nM.

For `COc1ccc(-c2cc3ccc(N4CCNCC4)cc3c(=O)o2)cc1OC`, the results for the EC1.5 in the assay filed under Homo sapiens [1] and in the assay listed under Homo sapiens [2] were 290 nM and 80 nM, respectively. Moreover, in the assay listed under Homo sapiens [3], the fold change (FC) amounted to 1.6.

As to `COc1ccc(-c2cnc3cc(N4CCNCC4)ccn3c2=O)cc1OC`, the figures for the EC1.5 in the assay listed under Homo sapiens [1] and in the assay listed under Homo sapiens [2] were more than 10000 nM and 3200 nM, respectively. Besides, in the assay listed under Homo sapiens [3], the fold change (FC) worked out at 1.

Regarding `Cc1cn2nc(-c3cc(=O)n4cc(N5CCC(N(C)C)CC5)ccc4n3)cc2c(C)n1`, the EC1.5 in the assay filed under Homo sapiens [1] was determined as 130 nM; in the assay listed under Homo sapiens [2] it was 20 nM.

For `Cc1cn2nc(-c3cc(=O)n4cc(N5CCN(C6CC6)CC5)ccc4n3)cc2c(C)n1`, the EC1.5 stood at 690 nM in the assay listed under Homo sapiens [1] and 380 nM in the assay filed under Homo sapiens [2].

For the compound `CCc1nc(C)cn2cc(-c3cc4ccc(N5CCNCC5)cc4oc3=O)nc12`, the EC1.5 stood at 210 nM in the assay listed under Homo sapiens [1] and 10 nM in the assay filed under Homo sapiens [2].

Regarding `CCN1CCN(c2ccc3cc(-c4cn5cc(C)nc(C)c5n4)c(=O)oc3c2)CC1`, the EC1.5 turned out to be 62 nM in the assay listed under Homo sapiens [1] and 10 nM in the assay listed under Homo sapiens [2].

In the case of `O=c1oc2cc(N3CCNCC3)ccc2cc1-c1cn2ccncc2n1`, the EC1.5 in the assay listed under Homo sapiens [1] was 120 nM; in the assay filed under Homo sapiens [2], 70 nM.

`Cc1cn2cc(-c3cc4ccc(N5CCNCC5)cc4oc3=O)cc2c(C)n1`: the EC1.5 in the assay filed under Homo sapiens [1] stood at 29 nM; in the assay listed under Homo sapiens [2], 4 nM.

For the compound `Cc1cn2cc(-c3cc4ccc(N5CCN[C@@H](C(C)C)C5)cc4oc3=O)nc2c(C)n1`, the figures for the EC1.5 in the assay listed under Homo sapiens [1] and in the assay filed under Homo sapiens [2] were 76 nM and 23 nM, respectively.

As to `Cc1cn2cc(-c3cc4ccc(N5CCN(CCF)[C@@H](C)C5)cc4oc3=O)nc2c(C)n1`, the EC1.5 in the assay listed under Homo sapiens [1] came out at 450 nM; in the assay filed under Homo sapiens [2] it was 37 nM.

`Cc1cc2oc(-c3cc4ccc(N5CCNCC5)cc4oc3=O)cc2c(C)n1`: the figures for the EC1.5 in the assay listed under Homo sapiens [1] and in the assay listed under Homo sapiens [2] were more than 10000 nM and 1500 nM, respectively.

Consider `COc1ccc(-c2cc(=O)n3cc(N4CCNCC4)ccc3n2)cc1OC`, for which the EC1.5 in the assay listed under Homo sapiens [1] is 830 nM; in the assay filed under Homo sapiens [2], 120 nM. The fold change (FC) in the assay filed under Homo sapiens [3] worked out at 1.6.

In the case of `Cc1cn2cc(-c3cc(=O)n4cc(N5CCNCC5)ccc4n3)nc2c(C)n1`, the EC1.5 in the assay listed under Homo sapiens [1] is 430 nM; in the assay filed under Homo sapiens [2], 180 nM.
